Assay outcomes (PubChem BioAssay)
ASAP1 GAP inh: inhibitors of human ASAP1 ArfGAP activity, primary screen, biochemical, fluorescence polarization; Arf-GAP with SH3 domain, ANK repeat and PH domain-containing protein 1 (Homo sapiens), …; ASAP1-stimulated ARF1 GTP hydrolysis, GDP FP detection; inhibition, % at 16.5 µM; 360,000 tested, 0.19% active; AID 624377, 2012; in the data active means inhibition above about 25%
Target sequence (Q9ULH1 325-724 limits assumed): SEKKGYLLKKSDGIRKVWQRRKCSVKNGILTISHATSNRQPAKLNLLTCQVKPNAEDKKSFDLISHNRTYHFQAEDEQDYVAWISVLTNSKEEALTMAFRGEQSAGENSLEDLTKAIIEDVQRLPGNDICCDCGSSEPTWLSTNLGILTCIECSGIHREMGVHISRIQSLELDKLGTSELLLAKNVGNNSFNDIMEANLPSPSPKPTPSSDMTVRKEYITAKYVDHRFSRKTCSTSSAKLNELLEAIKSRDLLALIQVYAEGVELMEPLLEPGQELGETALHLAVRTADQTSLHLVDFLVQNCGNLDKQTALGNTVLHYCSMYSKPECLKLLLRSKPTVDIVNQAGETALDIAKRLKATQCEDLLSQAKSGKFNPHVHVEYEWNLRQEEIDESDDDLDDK
TCR-CD3 inh: inhibitors of human TCR-CD3 interaction, primary screen, biochemical, fluorescence, TAMRA-labeled TCR probe. 360,000 tested, 0.37% active. T-cell receptor (TCR). inhibition, % at 9.4 µM;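 further: recombinant mutant TCR 2C K166C tagged with TAMRA read by polarization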
MBD2 inh: inhibitors of MBD2 binding to methylated DNA, primary screen, biochemical, TR-FRET, DNA-binding domain, human; MBD2 binding to methylated oligonucleotide; inhibition, % at 4.4 µM; 370,000 tested, 0.31% active; AID 686964, 2013; in the data active means inhibition above about 13%
LEDGF integ inh: blockers of LEDGF/p75-dependent integrase strand transfer – biochemical, TR-FRET, high throughput, primary screen; HIV-1 integrase (with human LEDGF/p75); TR-FRET IN-LEDGF/p75 DNA integration, Eu/Cy5; inhibition, % at 3.7 µM; 370,000 tested, 0.64% active;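 active means inhibition above the screen-wide mean plus 3 SD, cut at about 13% in these data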;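 further: signal is the Cy5 over europium emission ratio at 671 and 618 nm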
ARFGAP1 inhibitor: inhibitors of rat ARFGAP1 GAP activity, primary screen, biochemical, fluorescence polarization, GDP tracer. ADP-ribosylation factor GTPase-activating protein 1 (Rattus norvegicus), Q62848. Arfgap1-stimulated ARF1 GTP hydrolysis, GDP FP detection. inhibition, % at 16.5 µM. 360,000 tested, 0.26% active. AID 651572, 2012;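 active means inhibition above a per-plate limit, mean inhibition of low control wells plus 3 SD, cut at about 25% in these data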
Target sequence (Q62848 1-136 limits assumed): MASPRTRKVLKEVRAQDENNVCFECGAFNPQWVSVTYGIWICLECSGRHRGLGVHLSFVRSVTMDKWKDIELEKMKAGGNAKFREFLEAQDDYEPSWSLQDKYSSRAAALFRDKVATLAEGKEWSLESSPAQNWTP
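Replicates: Single well per compound | Assay system: Truncated rat Arfgap1 GAP domain | Control set: No-Arfgap1 wells (100%) versus DMSO full-reaction wells (0%) | Times: Enzyme reaction 120 min at 25 °C after 20 min preincubation | Reagent: Human ARF1(Δ1-17)-GTP substrate | Measured by: Tracer-displacement fluorescence polarization with EDTA stop, 620/688 nm | Measure: Percent inhibition of Arfgap1-stimulated GTP hydrolysis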
UHRF1 MBD2 ctr: UHRF1 methylated DNA binding inhibitors, primary screen, counter-screen for MBD2 inhibitor project, biochemical, TR-FRET, human UHRF1, single concentration. E3 ubiquitin-protein ligase UHRF1 (Homo sapiens), Q96T88. UHRF1 binding to methylated oligo. inhibition, % at 4.4 µM. 370,000 tested, 0.75% active; in the data active means inhibition above about 21%;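 further: UHRF1 SRA domain binding a hemimethylated CpG hairpin DNA probe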
BSA TAMRA ctr: compounds interfering with TAMRA-BSA probe, counter-screen for TCR-CD3 interaction inhibitor project, biochemical, fluorescence, TAMRA-labeled BSA. inhibition, % at 9.4 µM. shares compounds with TCR-CD3 inh. TAMRA-labeled BSA probe fluorescence counterscreen. AID 652035, 2013. 1,200 tested, 10% active; in the data active means inhibition above about 23%
TCR-CD3 conf: TCR-CD3 interaction inhibitors, retest, confirmation, biochemical, fluorescence, TAMRA-labeled TCR probe. shares compounds with TCR-CD3 inh. TAMRA-labeled TCR probe fluorescence binding assay. inhibition, % at 9.4 µM. 1,200 tested, 48% active
Numbers stand for hits; n = inactive; x = no result shown; + = active, no number. Only some compounds are listed: those with a hit (about 2% of all), similar ones and a draw of the others. Unless noted, no stated cut-off is given here; in the data, active means inhibition above about 19%; inactive means the rest.

SMILES	ASAP1 GAP inh	TCR-CD3 inh	MBD2 inh	LEDGF integ inh	ARFGAP1 inhibitor	UHRF1 MBD2 ctr	BSA TAMRA ctr	TCR-CD3 conf
O=[N+]([O-])c1cc(C(F)(F)F)ccc1NC1CCN(Cc2ccccc2)CC1	n	38.9	n	n	n	n	n	n
O=C(NCc1ccncc1)Nc1cccc(Cl)c1	n	n	n	n	n	n	x	x
O=C(O)c1cc(N2N=C(C(F)(F)F)/C(=C/C=C/c3ccco3)C2=O)ccc1Cl	n	25.9	108.4	82.4	n	97.5	n	33.8
C=CCN(c1ccccc1)S(=O)(=O)c1ccc2c(c1)oc(=O)n2C	n	63.7	n	n	n	n	n	n
O=c1ccc2cc3c([nH]c4ccc(Br)cc43)oc-2c1O	n	38	n	66	n	n	n	n
COc1cccc(C2/C(=C(/O)c3ccccc3)C(=O)C(=O)N2Cc2ccco2)c1 (stereo not given)	n	n	n	n	n	n	x	x
Oc1ccccc1N=Cc1c(O)ccc2ccccc12	n	29	n	n	n	n	n	37
O=C(Cc1ccccc1)N/N=C/c1cc(Br)cc(Cl)c1O	n	29.7	n	n	n	57.8	n	n
COc1cccc2c1C(=O)c1c(O)c3c(c(O)c1C2=O)C[C@@](O)(C(=O)CO)C[C@@H]3O[C@H]1C[C@H](N)[C@H](O)[C@H](C)O1	n	137	110	n	n	94	157	127
CCCCCCN1C[C@H](n2cc(C3CC3)nn2)[C@@H](O)C[C@@H]1c1ccc(OC)cc1	n	n	n	n	n	n	x	x
Cc1ccc(S(=O)(=O)Nc2cccc3cccnc23)cc1	n	n	n	n	n	n	x	x
COc1ccc2ccccc2c1/C=N/NC(=O)c1cccc(Br)c1	n	n	n	n	n	n	x	x
CN1OC[C@@H]2CN(Cc3ccccc3)[C@H](c3cccc(-c4ccc(C#N)cc4)c3)C[C@@H]21	n	24	n	n	n	n	n	n
Cc1nc2ccccc2c(=O)n1/N=C/c1c(O)ccc2ccccc12	n	24	n	n	n	n	n	n
Nc1cnccc1C(=O)O	n	65	n	n	n	n	33	25
COc1cccc(NC(=S)/C(=C(\[O-])c2ccc(OC(F)F)cc2)[n+]2ccccc2)c1	n	n	n	n	n	n	x	x
O=C(NCc1ccccn1)c1cn(-c2ccccc2)nc1-c1ccc(Cl)cc1	n	n	n	n	n	n	x	x
CCC(CC)C(C(=O)NCc1ccccc1)N1CCN(c2cccc(C)c2C)CC1 (stereo not given)	n	31	n	n	n	n	n	n
O=C(CN1C(=O)S/C(=C\c2ccccc2)C1=O)NNC(=O)c1ccccc1O	n	44	n	n	n	n	n	53
Cc1[nH]c2ccccc2c1/C=N/NC(N)=S	n	n	n	n	n	n	x	x
COc1ccc(-c2cc(CNc3nc4cc(-c5ccccc5C)sc4c(=O)n3C)on2)cc1	n	30.5	n	n	n	n	n	n
CC(=O)[C@@]1(O)Cc2c(O)c3c(c(O)c2[C@H](O[C@H]2C[C@H](N)[C@H](O)[C@H](C)O2)C1)C(=O)c1ccccc1C3=O	n	175	106	n	n	95	+	167
CCCCCCCCNS(=O)(=O)CCNCc1ccccc1OC	n	n	n	n	n	n	x	x
Cc1n[nH]c(=S)n1/N=C/c1ccc(-c2ccccc2[N+](=O)[O-])o1	n	n	n	n	n	n	x	x
O=C(N/N=C/c1ccc(F)cc1)c1cc(-c2ccc3c(c2)OCO3)n[nH]1	n	n	n	n	n	n	x	x
SMILES	ASAP1 GAP inh	TCR-CD3 inh	MBD2 inh	LEDGF integ inh	ARFGAP1 inhibitor	UHRF1 MBD2 ctr	BSA TAMRA ctr	TCR-CD3 conf
C=CCn1c(-c2ccco2)n[nH]c1=S	n	54.1	n	n	n	n	n	n
COc1ccc(/C=C2\SC(=O)N(CC(=O)NNC(=O)c3ccccc3O)C2=O)cc1	n	59	n	n	n	n	n	53
CC(NC(=O)CCC(=O)Nc1ccccc1O)c1ccccc1 (stereo not given)	n	n	n	n	n	n	x	x
COc1cc(OC)c(NC(=O)c2cc3ccccc3cc2O)cc1Cl	n	n	n	n	n	n	x	x
CCCC(C)NC(=O)Cc1ccc(S(=O)(=O)N2CCOCC2)s1 (stereo not given)	n	n	n	n	n	n	x	x
CCOc1cccc(CNc2ccc(O)cc2)c1OCc1ccc(Cl)cc1Cl	n	27	n	n	n	n	n	n
COc1ccccc1/C=C/C(=O)OCC(=O)N1c2ccccc2CC1C (stereo not given)	n	n	n	n	n	n	x	x
CCc1nc2ccc(C(=O)NCc3cccs3)cn2c1N(CC)CCN(C)C	n	n	n	n	n	n	x	x
COc1cc(-c2nnc(SCc3cc(=O)oc4cc(O)c(O)cc34)o2)cc(OC)c1OC	n	28.2	28.9	78.1	n	51.5	n	40.0
Nc1[nH]c(C(=O)c2ccccc2)c(-c2ccccc2Br)c1C(=O)NCc1ccc(-c2ccccc2)cc1	n	n	n	n	n	n	x	x
Cc1cc2nn(-c3ccc(Cl)cc3)nc2cc1N	n	n	n	n	n	n	x	x
NC(=O)[C@@H]1CC2(CC(c3cccc(NC(=O)COc4ccc(Cl)cc4)c3)=NO2)CN1C(=O)COc1ccc(Cl)cc1 (stereo not given in full)	n	26.9	n	n	n	n	n	23.6
